In PubChem BioAssay AID504324 (Broad Institute, 2011):
Values joined by “and” are separate entries in the source; they are usually repeats but may differ in a detail not shown here. Equal entries are not always repeated. Active and inactive are the calls of the source.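 How the source made its calls: active means compounds lowering the signal whose fitted half-maximal concentration is at most ten times their top tested dose; inconclusive means flat curve with a 30 to 70% drop, or poor fit; inactive means rising signal, flat curve, or potency beyond limit.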

Legend:
[1] = HRE-luciferase induction in zinc-containing medium – U2OS HRE-luc cells, dry powder, mechanism study for HIF pathway activator project, dose response (AID 504324); details: U2OS HRE-luciferase reporter, zinc medium, luminescence; at 38 µM (top of the series)
How it was run: (§1)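 Test system – human osteosarcoma U2OS cells stably expressing 3×HRE-driven luciferase reporter · Buffer or medium – phenol red-free DMEM, 10% FBS, plus 50 µM zinc sulfate · Doses – 8-point, 3-fold compound series · Schedule – 24 h plating, then 24 h compound treatment at 37 °C · Detection – Steady-Glo luciferase luminescence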

[2] = tested on: U2OS HRE-luciferase reporter, zinc medium, luminescence; assay: as above
How it was run: as §1

| SMILES | activity change, negative = decrease [1] | AC50 [2] |
| --- | --- | --- |
| c1ccc(-c2nnc(Nc3nc(-c4ccccn4)nnc3-c3ccccc3)s2)cc1 | 161% (inactive) |  |
| COc1ccccc1N1CCN(Cc2ccc(O)c3ncccc23)CC1 | 52.8% (inactive) |  |
| O=C(NCCN1CCOCC1)c1cc(-c2ccccc2)on1 | 1440% (inactive) |  |
| Clc1cccc(CNc2nc(-c3ccccn3)nnc2-c2ccccc2)c1 | 4600% (inactive) |  |
| Cc1ccc(NC(=O)c2cc(-c3ccccc3)on2)cn1 | 21.6% (inactive) |  |
| CN1CCN(C(=O)c2cc(-c3ccccc3)on2)CC1 | 13.1% (inactive) |  |
| O=C(Nc1nc2ccccc2s1)c1cc(-c2ccccc2)on1 | 12.6% (inactive) |  |
| O=C(NC1Cc2ccccc2C1)c1cc(-c2ccccc2)on1 | 146% (inactive) |  |
| COc1ccc(CNc2nc(-c3ccccn3)nnc2-c2ccccc2)cc1 | 5130% (inactive) |  |
| c1ccc(-c2nnc(-c3ccccn3)nc2N2CCC(c3ccccc3)C2)cc1 (configuration not stated) | 5380% (inactive) |  |
| Cc1cccc(CNc2nc(-c3ccccn3)nnc2-c2ccccc2)c1 | 6280% (inactive) |  |
| OCC1CCN(c2nc(-c3ccccn3)nnc2-c2ccccc2)CC1 | 1330% (inactive) |  |
| CC(C)(C)OC(=O)N1CCN(Cc2ccc(O)c3ncccc23)CC1 | 28.3% (inactive) |  |
| c1ccc(-c2nnc(-c3ccccn3)nc2NCCCN2CCOCC2)cc1 | 5050% (inactive) |  |
| c1ccc(-c2nnc(-c3ccccn3)nc2NCC2CCOCC2)cc1 | 3680% (inactive) |  |
| CC(Nc1nc(-c2ccccn2)nnc1-c1ccccc1)c1ccccc1 (configuration not stated) | 4380% (inactive) |  |
| CC(C)(C)CCNc1nc(-c2ccccn2)nnc1-c1ccccc1 | 7490% (inactive) and 6820% (inactive) |  |
| CN(C)c1nc(-c2ccccn2)nnc1-c1ccccc1 | 3380% (inactive) |  |
| O=C(c1cc(-c2ccccc2)on1)N1CCC(CO)CC1 | 14.3% (inactive) |  |
| Cc1ccc(CNc2nc(-c3ccccn3)nnc2-c2ccccc2)cc1C | 4550% (inactive) |  |
| Oc1ccc(CNC2CCc3ccccc32)c2cccnc12 (configuration not stated) |  | > 38 µM (inactive) |
| c1ccc(-c2nnc(-c3ccccn3)nc2NCc2ccccn2)cc1 | 3330% (inactive) |  |

| SMILES | activity change, negative = decrease [1] | AC50 [2] |
| --- | --- | --- |
| c1ccc(-c2cccc(CNc3nc(-c4ccccn4)nnc3-c3ccccc3)c2)cc1 | 4810% (inactive) |  |
| c1ccc(-c2nnc(-c3ccccn3)nc2N2CCC(N3CCOCC3)CC2)cc1 | 4120% (inactive) |  |
| O=C(NCc1ccccc1)c1cc(-c2ccccc2)on1 | 64% (inactive) |  |
| O=C(Nc1ccc2ccccc2n1)c1cc(-c2ccccc2)on1 | 22.8% (inactive) |  |
| O=C(NCC1CCCCC1)c1cc(-c2ccccc2)on1 | 158% (inactive) |  |
| C[C@@H](Nc1nc(-c2ccccn2)nnc1-c1ccccc1)C1CCCCC1 | 4780% (inactive) |  |
| CCCCNC(=O)c1cc(-c2ccccc2)on1 | 1050% (inactive) |  |
| O=C(Nc1ncc2ccccc2n1)c1cc(-c2ccccc2)on1 | 152% (inactive) |  |
| Oc1ccc(CN2CCc3ccccc3C2)c2cccnc12 | -77.2% (inactive) and 47.2% (inactive) |  |
| O=C(c1cc(-c2ccccc2)on1)N1CCC(N2CCCC2)CC1 | 6.15% (inactive) |  |
| Cc1ccc(CNC(=O)c2cc(-c3ccccc3)on2)cc1 | 10.4% (inactive) |  |
| C=CCNc1nc(-c2ccccn2)nnc1-c1ccccc1 | 5230% (inactive) |  |
| CN1CCN(c2nc(-c3ccccn3)nnc2-c2ccccc2)CC1 | 1500% (inactive) |  |
| Cc1cccc(CNC(=O)c2cc(-c3ccccc3)on2)c1 | -6.77% (inactive) |  |
| c1ccc(CCNc2nc(-c3ccccn3)nnc2-c2ccccc2)cc1 | 4750% (inactive) |  |
| O=C(NCCCO)c1cc(-c2ccccc2)on1 | 811% (inactive) |  |
| CN(C)CCNC(=O)c1cc(-c2ccccc2)on1 | 31.3% (inactive) |  |
| O=C(NCCN1CCCCC1)c1cc(-c2ccccc2)on1 | 56.5% (inactive) |  |
| C[C@@H](Nc1nc(-c2ccccn2)nnc1-c1ccccc1)c1ccccc1 | 4300% (inactive) |  |
| Cn1c(-c2ccccc2)cnc1Nc1nc(-c2ccccn2)nnc1-c1ccccc1 | 210% (inactive) |  |
| O=C(Nc1nc(-c2ccccc2)cs1)c1cc(-c2ccccc2)on1 | -11.2% (inactive) |  |
| Cc1cccc(Nc2nc(-c3ccccn3)nnc2-c2ccccc2)n1 | 4620% (inactive) |  |

| SMILES | activity change, negative = decrease [1] | AC50 [2] |
| --- | --- | --- |
| c1ccc(-c2nnc(-c3ccccn3)nc2NCc2cccnc2)cc1 | 3620% (inactive) |  |
| COc1cccc(CNc2nc(-c3ccccn3)nnc2-c2ccccc2)c1 | 4540% (inactive) |  |
| CC(C)(C)CCNC(=O)c1cc(-c2ccccc2)on1 | 651% (inactive) |  |
| Cc1ccccc1CNC(=O)c1cc(-c2ccccc2)on1 | 25.4% (inactive) |  |
| O=C(NCCCCO)c1cc(-c2ccccc2)on1 | 1710% (inactive) |  |
| O=C(Nc1cnc2ccccc2c1)c1cc(-c2ccccc2)on1 | 17.3% (inactive) |  |
| O=C(c1cc(-c2ccccc2)on1)N1CCc2cccnc21 | 44% (inactive) |  |
| Cc1ccc(CNc2nc(-c3ccccn3)nnc2-c2ccccc2)cc1 | 6080% (inactive) |  |
| c1ccc(-c2nnc(-c3ccccn3)nc2NCC2CCCCC2)cc1 | 8340% (inactive) |  |
| O=C(NC1CCc2ccccc2C1)c1cc(-c2ccccc2)on1 (configuration not stated) | -9.29% (inactive) |  |
| Oc1ccc(CNC2Cc3ccccc3C2)c2cccnc12 | 314% (inactive) |  |
| Cc1ccccc1CNc1nc(-c2ccccn2)nnc1-c1ccccc1 | 5380% (inactive) |  |
| O=C(Nc1ncc(-c2ccccc2)o1)c1cc(-c2ccccc2)on1 | 18.1% (inactive) |  |
| c1ccc(-c2nnc(-c3ccccn3)nc2Nc2cnc3ccccc3n2)cc1 |  | 10.6 µM |
| c1ccc(-c2nnc(-c3ccccn3)nc2N2CCN(c3ccncc3)CC2)cc1 | 4830% (inactive) |  |
| CC(C)(C)c1ccc(CNc2nc(-c3ccccn3)nnc2-c2ccccc2)cc1 | 3790% (inactive) |  |
| c1ccc(-c2csc(Nc3nc(-c4ccccn4)nnc3-c3ccccc3)n2)cc1 | 315% (inactive) |  |
| O=C(Nc1nnc(-c2ccccc2)s1)c1cc(-c2ccccc2)on1 | 6.48% (inactive) |  |
| c1ccc(-c2nnc(-c3ccccn3)nc2NCCN2CCOCC2)cc1 | 3780% (inactive) |  |
| C[C@H](Nc1nc(-c2ccccn2)nnc1-c1ccccc1)C1CCCCC1 | 5570% (inactive) |  |
| OCC1CCN(Cc2ccc(O)c3ncccc23)CC1 | 29.9% (inactive) |  |
| N#CC1(c2ccccc2)CCN(Cc2ccc(O)c3ncccc23)CC1 | 208% (inactive) |  |

| SMILES | activity change, negative = decrease [1] | AC50 [2] |
| --- | --- | --- |
| CC1CN(Cc2ccc(O)c3ncccc23)CC(C)O1 (configuration not stated) | 4.72% (inactive) |  |
| c1ccc(CNc2nc(-c3ccccn3)nnc2-c2ccccc2)cc1 | 5410% (inactive) |  |
| Oc1ccc(CN2CCC3CCCCC3C2)c2cccnc12 (configuration not stated) | 916% (inactive) |  |
| O=C(NCC1CC1)c1cc(-c2ccccc2)on1 | 798% (inactive) |  |
| c1ccc(-c2ccc(CNc3nc(-c4ccccn4)nnc3-c3ccccc3)cc2)cc1 | 3920% (inactive) |  |
| OCCCNc1nc(-c2ccccn2)nnc1-c1ccccc1 | 3730% (inactive) |  |
| O=C(NCCCn1ccnc1)c1cc(-c2ccccc2)on1 | 1800% (inactive) |  |
| O=C(c1cc(-c2ccccc2)on1)N1CCN(c2ccncc2)CC1 | -13.1% (inactive) |  |
| c1ccc(-c2nnc(-c3ccccn3)nc2NCC2CC2)cc1 | 5580% (inactive) |  |
| Cc1cccc(NC(=O)c2cc(-c3ccccc3)on2)n1 | 39.8% (inactive) |  |
| c1ccc(-c2nnc(-c3ccccn3)nc2N2CCC(C3CCCCC3)C2)cc1 (configuration not stated) | 4900% (inactive) |  |
| c1ccc(-c2nnc(-c3ccccn3)nc2Nc2nc3ccccc3s2)cc1 |  | 5.6 µM |
| Cn1c(-c2ccccc2)cnc1NC(=O)c1cc(-c2ccccc2)on1 | 19% (inactive) |  |
| Cn1c(NC(=O)c2cc(-c3ccccc3)on2)nc2ccccc21 | -2.21% (inactive) |  |
| c1ccc(-c2nnc(-c3ccccn3)nc2NCCc2ccccn2)cc1 | 4700% (inactive) |  |
| c1ccc(-c2cnc(Nc3nc(-c4ccccn4)nnc3-c3ccccc3)s2)cc1 | 44.9% (inactive) |  |
| Cc1ccc(Nc2nc(-c3ccccn3)nnc2-c2ccccc2)cn1 | 2240% (inactive) |  |
| O=C(c1cc(-c2ccccc2)on1)N1CCC(N2CCOCC2)CC1 | -1.04% (inactive) |  |
| Oc1ccc(CN2CCC(Cc3ccccc3)CC2)c2cccnc12 | 27.6% (inactive) |  |
| O=C(NCCCN1CCOCC1)c1cc(-c2ccccc2)on1 | 1480% (inactive) |  |
| O=C(Nc1cn2ccccc2n1)c1cc(-c2ccccc2)on1 | 41.5% (inactive) |  |
